In brackets after ≈: the same amount, converted by molar mass.
Key:
Type in all cases: functional
Klebsiella pneumoniae [1] = assay: Antimicrobial activity against Klebsiella pneumoniae expressing beta-lactamase SHV and CTX by Etest
In short: (§1)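 Clinical isolates from tigecycline phase 3 trials were received as frozen primary cultures. Repeat isolates from one patient were riboprinted, and only the first of identical strains was kept. β-lactamase genes were assigned by PCR against control strains, plus isoelectric focusing. ESBL confirmation used Etest ESBL strips carrying ceftazidime or cefotaxime with clavulanic acid, read per the manufacturer's instructions.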

Escherichia coli [2] = assay: Antimicrobial activity against Escherichia coli expressing beta-lactamase CTX by Etest based on multiple determinants
In short: (§2)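 Clinical isolates from tigecycline phase 3 trials were received as frozen primary cultures. Serial isolates from one patient were riboprinted, and only the first of identical strains was kept. β-Lactamase genes were assigned by PCR. ESBL confirmation used Etest ESBL strips carrying ceftazidime or cefotaxime, alone and combined with clavulanic acid, following the strip maker's instructions.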

Proteus mirabilis [3] = assay: Antimicrobial activity against Proteus mirabilis expressing extended-spectrum beta-lactamase by Etest based on single determinant; in short: as §1
Escherichia coli [4] = assay: Antimicrobial activity against Escherichia coli expressing beta-lactamase CTX and SHV by Etest; in short: as §2
Klebsiella pneumoniae [5] = assay: Antimicrobial activity against Klebsiella pneumoniae expressing beta-lactamase CTX by Etest based on multiple determinants; in short: as §1
Klebsiella pneumoniae [6] = assay: Antimicrobial activity against Klebsiella pneumoniae expressing beta-lactamase SHV by Etest based on multiple determinants; in short: as §1
Klebsiella pneumoniae [7] = assay: Antimicrobial activity against Klebsiella pneumoniae expressing beta-lactamase DHA by Etest; in short: as §2
Proteus mirabilis [8] = assay: Antimicrobial activity against Proteus mirabilis expressing beta-lactamase AmpC by Etest; in short: as §1
Escherichia coli [9] = assay: Antimicrobial activity against Escherichia coli expressing beta-lactamase SHV by Etest; in short: as §2
Escherichia coli [10] = assay: Antimicrobial activity against Escherichia coli extended-spectrum beta-lactamase producing isolate by Etest; in short: as §2
Klebsiella pneumoniae [11] = assay: Antimicrobial activity against Klebsiella pneumoniae expressing extended-spectrum beta-lactamase and beta-lactamase AmpC by Etest; in short: as §2
Klebsiella pneumoniae [12] = assay: Antimicrobial activity against Klebsiella pneumoniae expressing beta-lactamase CTX by Etest based on single determinant; in short: as §1
Escherichia coli [13] = assay: Antimicrobial activity against Escherichia coli expressing beta-lactamase AmpC by Etest; in short: as §2
Proteus mirabilis [14] = assay: Antimicrobial activity against Proteus mirabilis extended-spectrum beta-lactamase producing isolate by Etest; in short: as §1
Klebsiella pneumoniae [15] = assay: Antimicrobial activity against Klebsiella pneumoniae expressing beta-lactamase SHV by Etest based on single determinant; in short: as §1
Klebsiella pneumoniae [16] = assay: Antimicrobial activity against Klebsiella pneumoniae extended-spectrum beta-lactamase producing isolate by Etest; in short: as §1
Proteus mirabilis [17] = assay: Antimicrobial activity against Proteus mirabilis expressing extended-spectrum beta-lactamase by Etest based on multiple determinants; in short: as §1
Escherichia coli [18] = assay: Antimicrobial activity against Escherichia coli expressing beta-lactamase AmpC and extended-spectrum beta-lactamase by Etest; in short: as §2
Escherichia coli [19] = assay: Antimicrobial activity against Escherichia coli expressing beta-lactamase CTX by Etest based on single determinant; in short: as §2

Structure (SMILES)	MIC50 (Klebsiella pneumoniae [1])	MIC90 (Klebsiella pneumoniae [1])	MIC50 (Escherichia coli [2])	MIC90 (Escherichia coli [2])	MIC (Proteus mirabilis [3])	MIC50 (Escherichia coli [4])	MIC90 (Escherichia coli [4])	MIC50 (Klebsiella pneumoniae [5])	MIC90 (Klebsiella pneumoniae [5])	MIC (Klebsiella pneumoniae [6])	MIC (Klebsiella pneumoniae [7])	MIC (Proteus mirabilis [8])	MIC (Escherichia coli [9])	MIC50 (Escherichia coli [10])	MIC90 (Escherichia coli [10])	MIC (Klebsiella pneumoniae [11])	MIC50 (Klebsiella pneumoniae [12])	MIC90 (Klebsiella pneumoniae [12])	MIC (Escherichia coli [13])	MIC50 (Proteus mirabilis [14])	other results
CN(C)c1cc(NC(=O)CNC(C)(C)C)c(O)c2c1C[C@H]1C[C@H]3[C@H](N(C)C)C(O)=C(C(N)=O)C(=O)[C@@]3(O)C(O)=C1C2=O [TIGECYCLINE]	0.5 µg/mL (≈ 0.854 µM)	2 µg/mL (≈ 3.41 µM)	0.5 µg/mL (≈ 0.854 µM)	0.5 µg/mL (≈ 0.854 µM)	2 µg/mL (≈ 3.41 µM)	0.25 µg/mL (≈ 0.427 µM)	0.5 µg/mL (≈ 0.854 µM)	0.5 µg/mL (≈ 0.854 µM)	1 µg/mL (≈ 1.71 µM)	0.5 µg/mL (≈ 0.854 µM)	0.5 µg/mL (≈ 0.854 µM)	2 µg/mL (≈ 3.41 µM)	0.12 µg/mL (≈ 0.205 µM)	0.25 µg/mL (≈ 0.427 µM)	0.5 µg/mL (≈ 0.854 µM)	0.5 µg/mL (≈ 0.854 µM)	1 µg/mL (≈ 1.71 µM)	2 µg/mL (≈ 3.41 µM)	0.25 µg/mL (≈ 0.427 µM)	2 µg/mL (≈ 3.41 µM)	MIC (Escherichia coli [4]): 0.25 µg/mL (≈ 0.427 µM); MIC90 (Proteus mirabilis [14]): 16 µg/mL (≈ 27.3 µM); MIC50 (Klebsiella pneumoniae [15]): 0.5 µg/mL (≈ 0.854 µM); MIC90 (Klebsiella pneumoniae [15]): 1 µg/mL (≈ 1.71 µM); MIC50 (Klebsiella pneumoniae [16]): 0.5 µg/mL (≈ 0.854 µM); MIC90 (Klebsiella pneumoniae [16]): 2 µg/mL (≈ 3.41 µM); MIC (Proteus mirabilis [17]): 0.5 µg/mL (≈ 0.854 µM); MIC50 (Escherichia coli [18]): 0.25 µg/mL (≈ 0.427 µM); MIC90 (Escherichia coli [18]): 0.5 µg/mL (≈ 0.854 µM); MIC50 (Escherichia coli [19]): 0.25 µg/mL (≈ 0.427 µM); MIC90 (Escherichia coli [19]): 0.5 µg/mL (≈ 0.854 µM)
NC[C@H]1O[C@H](O[C@H]2[C@H](O)[C@@H](O[C@H]3O[C@H](CO)[C@@H](O)[C@H](N)[C@H]3O)[C@H](N)C[C@@H]2N)[C@H](N)C[C@@H]1O [TOBRAMYCIN]	32 µg/mL (≈ 68.4 µM)	> 32 µg/mL	32 µg/mL (≈ 68.4 µM)	> 32 µg/mL	0.5 µg/mL (≈ 1.07 µM)	32 µg/mL (≈ 68.4 µM)	> 32 µg/mL	32 µg/mL (≈ 68.4 µM)	> 32 µg/mL	0.5 µg/mL (≈ 1.07 µM)	16 µg/mL (≈ 34.2 µM)	4 µg/mL (≈ 8.56 µM)	0.25 µg/mL (≈ 0.535 µM)	32 µg/mL (≈ 68.4 µM)	> 32 µg/mL	0.25 µg/mL (≈ 0.535 µM)	16 µg/mL (≈ 34.2 µM)	> 32 µg/mL	1 µg/mL (≈ 2.14 µM)	8 µg/mL (≈ 17.1 µM)	MIC90 (Proteus mirabilis [14]): > 32 µg/mL; MIC50 (Klebsiella pneumoniae [15]): 16 µg/mL (≈ 34.2 µM); MIC90 (Klebsiella pneumoniae [15]): > 32 µg/mL; MIC50 (Klebsiella pneumoniae [16]): 32 µg/mL (≈ 68.4 µM); MIC90 (Klebsiella pneumoniae [16]): > 32 µg/mL; MIC (Proteus mirabilis [17]): 4 µg/mL (≈ 8.56 µM); MIC50 (Escherichia coli [18]): 16 µg/mL (≈ 34.2 µM); MIC90 (Escherichia coli [18]): > 32 µg/mL; MIC50 (Escherichia coli [19]): 32 µg/mL (≈ 68.4 µM); MIC90 (Escherichia coli [19]): > 32 µg/mL

From ChEMBL document CHEMBL1629612, “Characterization and sequence analysis of extended-spectrum-{beta}-lactamase-encoding genes from Escherichia coli, Klebsiella pneumoniae, and Proteus mirabilis isolates collected during tigecycline phase 3 clinical trials” (2009)
